Measured values collected from several papers.
Lines come from different studies, so protocols differ.
TYK2: Non-receptor tyrosine-protein kinase TYK2 (TYK2, Homo sapiens, UniProt P29597)
TYK2 JH1: Non-receptor tyrosine-protein kinase TYK2, JH1 (TYK2, Homo sapiens, UniProt P29597)
TYK2 JH2: Non-receptor tyrosine-protein kinase TYK2, JH2 (TYK2, Homo sapiens, UniProt P29597)

| Structure (SMILES) | target | observed | action | method | concentration | measurement | result |
| --- | --- | --- | --- | --- | --- | --- | --- |
| O=C(Nc1cnn(-c2csc(C(=O)NC3COC3)c2)c1)Nc1ccccc1Cl | TYK2 | enzyme activity | inhibitor | – | 5 µM | remaining activity | 95.9% |
| N#CCCc1ccc2c(c1)-c1[nH]c3ccc([N+](=O)[O-])cc3c1CC(=O)N2 | TYK2 | cell-free assay | – | – | 0.5 µM | remaining signal | 48.1% |
| CC1=C(C#N)[C@@H](c2ccc3[nH]nc(C)c3c2)C(C#N)=C(c2ccc(Cl)cc2)N1 | TYK2 JH1 | cell-free assay | – | competition with immobilised ligand | 1 µM | remaining binding | 73.1% |
| N[C@H]1CCN(c2nccc(-c3cnn4ncccc34)n2)C1 | TYK2 JH1 | cell-free assay | – | – | 1 µM | remaining signal | 76% |
| Cc1cc(NC(=O)c2cccc3cc(-c4cccc5[nH]nc(N)c45)ccc23)ccc1F | TYK2 | enzyme activity | inhibitor | – | 0.1 µM | activity vs control | 94% |
| Nc1ncnc2occ(-c3ccc(NC(=O)Nc4cc(C(F)(F)F)ccc4F)cc3)c12 | TYK2 JH2 | cell-free assay | inhibitor | – | 20 µM | remaining signal | 100% |
| O=C1CCc2cc(Nc3cc(OC4CCOCC4)c([N+](=O)[O-])cc3Cl)ccc2N1 | TYK2 JH2 | cell-free assay | – | competition with immobilised ligand | 1 µM | remaining binding | 94% |
| c1cnn2ncc(-c3ccnc(N4CCC45COC5)n3)c2c1 | TYK2 JH1 | cell-free assay | – | – | 1 µM | remaining signal | 64% |
| O=C1NC(=O)c2cc(Nc3ccc(F)cc3)c(Nc3ccc(F)cc3)cc21 | TYK2 | cell-free assay | – | – | 0.5 µM | remaining signal | 80.6% |
| CCC(=N\O)/C(C)=C/c1ccc(F)cc1 | TYK2 JH2 | cell-free assay | – | competition with immobilised ligand | 1 µM | remaining binding | 73% |
| CC(C)(C)c1nc(-c2cccc(NS(=O)(=O)c3c(F)cccc3F)c2F)c(-c2ccnc(N)n2)s1 | TYK2 | enzyme activity | inhibitor | radiometric | 1 µM | remaining activity | 96% |
| CS(=O)(=O)NCC[C@H](NC(=O)c1cncc2c1cnn2-c1ccc(F)cc1)c1ccnc(S(C)(=O)=O)c1 | TYK2 JH1 | cell-free assay | – | competition with immobilised ligand | 1 µM | remaining binding | 100% |
| Cc1cnc(NC2CCOCC2)nc1-n1cnc(C(=O)NC(CN)c2cc(F)cc(Cl)c2)c1 (stereo not shown) | TYK2 | enzyme activity | inhibitor | radiometric | 1 µM | remaining activity | 96% |
| CC(=O)N1CCC(c2ccc(C(=O)NC3=NCCN3)cc2C(F)(F)F)CC1 | TYK2 JH1 | cell-free assay | – | competition with immobilised ligand | 1 µM | remaining binding | 100% |
| O=C1Nc2ccc(Cl)cc2C1=Cc1cc(Cl)c(O)c(Cl)c1 | TYK2 | cell-free assay | – | – | 0.5 µM | remaining signal | 26.9% |
| CN(c1nccc(-c2cnn3ncccc23)n1)C1CC1 | TYK2 | binding | – | – | 1 µM | remaining binding | 100% |
| CCOCCn1cc(C(=O)Nc2ccc(-n3nc(-c4cccnc4)cc3C(F)(F)F)cn2)ccc1=O | TYK2 JH1 | cell-free assay | – | competition with immobilised ligand | 1 µM | remaining binding | 100% |
| CN(C)c1nccc(-c2cnc3ncccn23)n1 | TYK2 JH1 | cell-free assay | – | competition with immobilised ligand | 1 µM | remaining binding | 83% |
| CC(C)(O)[C@H]1CC[C@H](Nc2ccc3ncc(-c4cccc(C(F)(F)F)c4)n3n2)CC1 | TYK2 | enzyme activity | inhibitor | – | 1 µM | remaining activity | 73.7% |
| Cc1cnn2ncc(-c3ccnc(N(C)C)n3)c2c1 | TYK2 | binding | – | – | 1 µM | remaining binding | 32% |
| O=c1nc(-c2ccccn2)sc2ccccc12 | TYK2 JH2 | binding | – | competition with immobilised ligand | 1 µM | remaining binding | 98% |
| Cc1ccc(NC(=O)c2ccc(C)c(C(F)(F)F)c2)cc1C#Cc1nn(C2CCC(O)CC2)c2ncnc(N)c12 (stereo not shown) | TYK2 | cell-free assay | – | – | 10 µM | remaining signal | 36% |
| Cn1nc(C(=O)NCc2ccc(C(=O)O)cc2)cc1-c1ccc2[nH]ccc2c1 | TYK2 JH2 | cell-free assay | – | competition with immobilised ligand | 0.1 µM | remaining binding | 94% |
| CNC(=O)c1cc(Oc2ccc(NC(=O)Nc3ccc(Cl)c(C(F)(F)F)c3)cc2)ccn1 | TYK2 | cell-free assay | – | – | 0.5 µM | remaining signal | 98.9% |
| CN1CC(Oc2cnc(C#N)cc2-c2ccn3nc(NC(=O)C4CC4)cc3c2)C1 | TYK2 | enzyme activity | inhibitor | – | 1 µM | inhibition | -10% |
| O=C(CSc1nc2nccnc2c(=O)n1CCc1ccccc1)Nc1nccs1 | TYK2 | enzyme activity | inhibitor | – | 10 µM | inhibition | 5% |
| C[C@H]1CCN(c2nccc(-c3cnn4ncccc34)n2)C1 | TYK2 JH1 | cell-free assay | – | – | 1 µM | remaining signal | 63% |
| COc1cc2ncnc(Nc3ccc(Oc4ccccc4)c(C)c3C)c2cc1OC | TYK2 | enzyme activity | inhibitor | – | 1 µM | inhibition | -2% |
